ChEMBL document CHEMBL1165950, “Design and synthesis of new potent anticancer pyrazoles with high FLT3 kinase inhibitory selectivity” (Bioorg Med Chem, 2010)

Legend:
Assay type in all cases: functional
HT-29 [1] = experiment: Cytotoxicity against human HT-29 cells assessed as cell growth at 0.001 uM after 48 hrs by sulforhodamine B assay; settings: HT-29, 48 h, read-out: Activity
U-251 = experiment: Cytotoxicity against human U251 cells assessed as cell growth at 10 uM; settings: read-out: Activity
Outline: (§1)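 NCI-60 screen: cells grown in RPMI 1640 with 5% FBS and 2 mM L-glutamine, plated at 5000–40,000 cells/well according to doubling time, and preincubated 24 h at 37 °C, 5% CO2. The single 10 µM dose (DMSO stock) was added, then incubated 48 h. Cells were TCA-fixed and stained with 0.4% SRB, read at 515 nm, and growth % calculated against time-zero and control plates.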

KM12 [2] = experiment: Cytotoxicity against human KM12 cells assessed as cell growth at 10 uM after 48 hrs by sulforhodamine B assay; settings: KM12, 48 h, read-out: Activity
SK-MEL-5 = experiment: Growth inhibition of human SK-MEL-5 cells after 48 hrs by sulforhodamine B assay; settings: SK-MEL-5, 48 h; for CC50: read-out: LC50 (the source's name)
Outline: (§2)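 NCI 60-cell screen, five-dose mode. Cells grown in RPMI 1640 with 5% FBS and 2 mM L-glutamine and plated at 5000-40,000 cells/well according to doubling time. After 24 h preincubation, a Tz plate was TCA-fixed. Five concentrations (10-fold or 1/2 log dilutions) were applied for 48 h at 37 °C. SRB staining read at 515 nm. IC50 taken from [(Ti-Tz)/(C-Tz)]×100 = 50.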

NCI-H522 = experiment: Cytotoxicity against human NCI-H522 cells assessed as cell growth at 10 uM after 48 hrs by sulforhodamine B assay; settings: NCI-H522, 48 h, read-out: Activity
COLO 205 = experiment: Cytotoxicity against human COLO205 cells assessed as cell growth at 10 uM after 48 hrs by sulforhodamine B assay; settings: COLO 205, 48 h, read-out: Activity
MDA-MB-231 = experiment: Growth inhibition of human MDA-MB-231 cells after 48 hrs by sulforhodamine B assay; settings: MDA-MB-231, 48 h; outline: as §2
MDA-MB-468 = experiment: Cytotoxicity against human MDA-MB-468 cells assessed as cell growth at 0.01 uM after 48 hrs by sulforhodamine B assay; settings: MDA-MB-468, 48 h, read-out: Activity
ACHN = experiment: Cytotoxicity against human ACHN cells assessed as cell growth at 100 nM after 48 hrs by sulforhodamine B assay; settings: read-out: Activity
Outline: (§3)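 NCI-60 five-dose screen. Cells were grown in RPMI 1640 with 5% FBS and 2 mM L-glutamine, plated at 5000–40,000 cells/well and preincubated for 24 h. Time-zero plates were TCA-fixed. DMSO-solubilized drug was added at five concentrations (10-fold or ½-log serial dilutions) for 48 h at 37 °C, 5% CO2. Cells were TCA-fixed, stained with 0.4% SRB and read at 515 nm. Percent growth used time-zero, control and test absorbances.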

HT-29 [3] = experiment: Cytotoxicity against human HT-29 cells assessed as cell growth at 10 uM; settings: read-out: Activity
Outline: (§4)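 Single-dose NCI-60 screen at 10 µM. Cells were grown in RPMI 1640 with 5% FBS and 2 mM L-glutamine, then treated for 48 h at 37 °C. Protein was measured by SRB staining with absorbance at 515 nm. Percentage growth was recorded, and inhibition percentage was calculated as 100 minus growth percentage.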

NCI-H23 [4] = experiment: Growth inhibition of human NCI-H23 cells after 48 hrs by sulforhodamine B assay; settings: NCI-H23, 48 h; for CC50: read-out: LC50 (the source's name); outline: as §2
A498 = experiment: Cytotoxicity against human A498 cells assessed as cell growth at 10 uM; settings: read-out: Activity; outline: as §4
UACC-257 = experiment: Growth inhibition of human UACC257 cells after 48 hrs by sulforhodamine B assay; settings: UACC-257, 48 h; for CC50: read-out: LC50 (the source's name); outline: as §2
KM12 [5] = experiment: Cytotoxicity against human KM12 cells assessed as cell growth at 100 nM after 48 hrs by sulforhodamine B assay; settings: KM12, 48 h, read-out: Activity
LOX IMVI [6] = experiment: Cytotoxicity against human LOXIMVI cells assessed as cell growth at 0.01 uM after 48 hrs by sulforhodamine B assay; settings: read-out: Activity
OVCAR-4 = experiment: Cytotoxicity against human OVCAR4 cells assessed as cell growth at 10 uM; settings: read-out: Activity; outline: as §1
UACC-62 [7] = experiment: Cytotoxicity against human UACC62 cells assessed as cell growth at 1 uM after 48 hrs by sulforhodamine B assay; settings: UACC-62, 48 h, read-out: Activity
HOP-62 = experiment: Cytotoxicity against human HOP62 cells assessed as cell growth at 1 uM after 48 hrs by sulforhodamine B assay; settings: HOP-62, 48 h, read-out: Activity
UO-31 = experiment: Cytotoxicity against human UO31 cells assessed as cell growth at 1 uM after 48 hrs by sulforhodamine B assay; settings: UO-31, 48 h, read-out: Activity
OVCAR-5 = experiment: Cytotoxicity against human OVCAR5 cells assessed as cell growth at 1 uM after 48 hrs by sulforhodamine B assay; settings: OVCAR-5, 48 h, read-out: Activity
HOP-92 = experiment: Cytotoxicity against human HOP92 cells assessed as cell growth at 0.01 uM after 48 hrs by sulforhodamine B assay; settings: HOP-92, 48 h, read-out: Activity
CCRF-CEM = experiment: Cytotoxicity against human CCRF-CEM cells assessed as cell growth at 0.01 uM after 48 hrs by sulforhodamine B assay; settings: read-out: Activity; outline: as §3
MOLT-4 = experiment: Cytotoxicity against human MOLT4 cells assessed as cell growth at 10 uM after 48 hrs by sulforhodamine B assay; settings: MOLT-4, 48 h, read-out: Activity
SW-620 = experiment: Cytotoxicity against human SW620 cells assessed as cell growth at 0.001 uM after 48 hrs by sulforhodamine B assay; settings: SW-620, 48 h, read-out: Activity
K562 = experiment: Cytotoxicity against human K562 cells assessed as cell growth at 0.01 uM after 48 hrs by sulforhodamine B assay; settings: K562, 48 h, read-out: Activity
[8] = Cytotoxicity against human RPMI8266 cells assessed as cell growth at 0.01 uM after 48 hrs by sulforhodamine B assay; settings: read-out: Activity
LOX IMVI [9] = experiment: Cytotoxicity against human LOXIMVI cells assessed as cell growth at 10 uM; settings: read-out: Activity; outline: as §1
NCI-H23 [10] = experiment: Cytotoxicity against human NCI-H23 cells assessed as cell growth at 0.01 uM after 48 hrs by sulforhodamine B assay; settings: NCI-H23, 48 h, read-out: Activity
UACC-62 [11] = experiment: Growth inhibition of human UACC62 cells after 48 hrs by sulforhodamine B assay; settings: UACC-62, 48 h; for CC50: read-out: LC50 (the source's name); outline: as §2
T47D = experiment: Cytotoxicity against human T47D cells assessed as cell growth at 10 uM after 48 hrs by sulforhodamine B assay; settings: read-out: Activity
A549 = experiment: Cytotoxicity against human A549 cells assessed as cell growth at 100 nM after 48 hrs by sulforhodamine B assay; settings: A549, 48 h, read-out: Activity; outline: as §3

Cc1cc(O)cc(-c2nn(CC#N)cc2-c2ccnc(-c3ccc(N(C)C)cc3)c2)c1
growth at 0.001 µM (HT-29 [1]): 101% | growth at 10 µM (U-251): 17.1% | growth at 10 µM (KM12 [2]): -97% | GI50 (SK-MEL-5): 1.99 µM | TGI (SK-MEL-5): 5.75 µM | CC50 (SK-MEL-5): 22.9 µM | growth at 10 µM (NCI-H522): -57% | growth at 10 µM (COLO 205): -82% | GI50 (MDA-MB-231): 2.94 µM | LC50 (MDA-MB-231): > 100 µM | TGI (MDA-MB-231): 22.6 µM | growth at 0.01 µM (MDA-MB-468): 91% | growth at 0.1 µM (ACHN): 93% | growth at 10 µM (HT-29 [3]): 20.5% | GI50 (NCI-H23 [4]): 4.48 µM | TGI (NCI-H23 [4]): 24.8 µM | CC50 (NCI-H23 [4]): > 100 µM | growth at 10 µM (A498): 51.1% | GI50 (UACC-257): 4.35 µM | TGI (UACC-257): 35.6 µM | CC50 (UACC-257): > 100 µM | growth at 0.1 µM (KM12 [5]): 66% | growth at 0.01 µM (LOX IMVI [6]): 104% | growth at 10 µM (OVCAR-4): 29.9% | growth at 1 µM (UACC-62 [7]): 10% | growth at 1 µM (HOP-62): 13% | growth at 1 µM (UO-31): 19% | growth at 1 µM (OVCAR-5): 64% | growth at 0.01 µM (HOP-92): 85% | growth at 0.01 µM (CCRF-CEM): 96% | growth at 10 µM (MOLT-4): -6% | growth at 0.001 µM (SW-620): 99% | growth at 0.01 µM (K562): 101% | growth at 0.01 µM [8]: 99% | growth at 10 µM (LOX IMVI [9]): 33.7% | growth at 0.01 µM (NCI-H23 [10]): 96% | GI50 (UACC-62 [11]): 3.05 µM | TGI (UACC-62 [11]): 14 µM | CC50 (UACC-62 [11]): 72.1 µM | growth at 10 µM (T47D): -44% | growth at 0.1 µM (A549): 95%

COc1cc(C)cc(-c2c(-c3ccnc(-c4ccc(C(C)=O)cc4)c3)cnn2CC#N)c1
growth at 0.001 µM (HT-29 [1]): 110% | growth at 10 µM (U-251): 84.7% | growth at 10 µM (KM12 [2]): 10% | GI50 (SK-MEL-5): 1.94 µM | TGI (SK-MEL-5): 4.96 µM | CC50 (SK-MEL-5): > 100 µM | growth at 10 µM (NCI-H522): -10% | growth at 10 µM (COLO 205): -67% | GI50 (MDA-MB-231): 3.63 µM | LC50 (MDA-MB-231): > 100 µM | TGI (MDA-MB-231): > 100 µM | growth at 0.01 µM (MDA-MB-468): 84% | growth at 0.1 µM (ACHN): 90% | growth at 10 µM (HT-29 [3]): 15.2% | GI50 (NCI-H23 [4]): 3.9 µM | TGI (NCI-H23 [4]): > 100 µM | CC50 (NCI-H23 [4]): > 100 µM | growth at 10 µM (A498): 83% | GI50 (UACC-257): 5.24 µM | TGI (UACC-257): > 100 µM | CC50 (UACC-257): > 100 µM | growth at 0.1 µM (KM12 [5]): 85% | growth at 0.01 µM (LOX IMVI [6]): 105% | growth at 10 µM (OVCAR-4): 80.2% | growth at 1 µM (UACC-62 [7]): 25% | growth at 1 µM (HOP-62): 19% | growth at 1 µM (UO-31): 11% | growth at 1 µM (OVCAR-5): 60% | growth at 0.01 µM (HOP-92): 69% | growth at 0.01 µM (CCRF-CEM): 93% | growth at 10 µM (MOLT-4): 14% | growth at 0.001 µM (SW-620): 96% | growth at 0.01 µM (K562): 80% | growth at 0.01 µM [8]: 94% | growth at 10 µM (LOX IMVI [9]): 58.8% | growth at 0.01 µM (NCI-H23 [10]): 95% | GI50 (UACC-62 [11]): 4.05 µM | TGI (UACC-62 [11]): > 100 µM | CC50 (UACC-62 [11]): > 100 µM | growth at 10 µM (T47D): -12% | growth at 0.1 µM (A549): 83%

COc1cc(C)cc(-c2c(-c3ccnc(-c4ccc(N(C)C)cc4)c3)cnn2CC#N)c1
growth at 0.001 µM (HT-29 [1]): 94% | growth at 10 µM (U-251): 11.2% | growth at 10 µM (KM12 [2]): -49% | GI50 (SK-MEL-5): 0.0394 µM | TGI (SK-MEL-5): 0.309 µM | CC50 (SK-MEL-5): > 100 µM | growth at 10 µM (NCI-H522): -52% | growth at 10 µM (COLO 205): 4% | GI50 (MDA-MB-231): 0.256 µM | LC50 (MDA-MB-231): > 100 µM | growth at 0.01 µM (MDA-MB-468): -10% | growth at 0.1 µM (ACHN): 34% | growth at 10 µM (HT-29 [3]): -33.3% | GI50 (NCI-H23 [4]): 0.276 µM | TGI (NCI-H23 [4]): > 100 µM | CC50 (NCI-H23 [4]): > 100 µM | growth at 10 µM (A498): 21.3% | GI50 (UACC-257): 0.0359 µM | TGI (UACC-257): > 100 µM | CC50 (UACC-257): > 100 µM | growth at 0.1 µM (KM12 [5]): -36% | growth at 0.01 µM (LOX IMVI [6]): 39% | growth at 10 µM (OVCAR-4): 26% | growth at 1 µM (UACC-62 [7]): 18% | growth at 1 µM (HOP-62): 31% | growth at 1 µM (UO-31): 12% | growth at 1 µM (OVCAR-5): 81% | growth at 0.01 µM (HOP-92): -9% | growth at 0.01 µM (CCRF-CEM): 73% | growth at 10 µM (MOLT-4): 1% | growth at 0.001 µM (SW-620): 105% | growth at 0.01 µM (K562): 34% | growth at 0.01 µM [8]: 78% | growth at 10 µM (LOX IMVI [9]): 4.55% | growth at 0.01 µM (NCI-H23 [10]): 67% | GI50 (UACC-62 [11]): 0.0619 µM | TGI (UACC-62 [11]): > 100 µM | CC50 (UACC-62 [11]): > 100 µM | growth at 10 µM (T47D): 6% | growth at 0.1 µM (A549): 10%
